Source: ChEMBL document CHEMBL3792374, “Discovery of a ring-opened derivative of 3-n-butylphthalide bearing NO/H2S-donating moieties as a potential anti-ischemic stroke agent” (Eur J Med Chem, 2016)
Calls of active or inactive are those of the source. The calls are words filed in the database; no cut-off is given here.

Assays:
Liver [1] = assay: Induction of hydrogen sulfide release in rat liver homogenate at 100 uM after 30 mins by microplate reader method (reference value: 1.03 to 1.21%); format: functional, tissue-based
Outline: (§1)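 Compound was incubated at 37 °C for 0–90 min with fresh rat liver homogenate. The reaction was stopped with 1% zinc acetate and 10% trichloroacetic acid. N,N-dimethyl-p-phenylenediamine sulfate in 7.2 M HCl and FeCl3 in 1.2 M HCl were added, and absorbance was read at 670 nm after 10 min. Values were calculated against an NaHS standard curve as cumulative % conversion to H2S, n = 6.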

[2] = Induction of nitric oxide release in potassium phosphate buffer at pH 7.4 at 0.1 mM after 60 mins by Griess assay; format: physicochemical; conditions: pH 7.4, 1 h, 100 µM
Outline: (§2)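 Compound (0.1 mM) in PBS pH 7.4 containing 2% DMSO and 5.0 mM L-cysteine was held at 37 °C for 15–300 min. Samples were taken every 15 min up to 120 min, then every 30 min. Each sample was reacted with Griess reagent for 10 min at 37 °C and absorbance read at 540 nm. Nitrite was quantified from a nitrite standard curve. Means reported; intra-group variation <10%.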

Rattus norvegicus [3] = assay: Antioxidant activity in Sprague-Dawley rat brain tissue model of transient middle cerebral artery occlusion stroke model assessed as increase in superoxide dismutase levels per mg of protein at 380 mg/kg […] measured 24 hrs after reperfusion by nitroblue tetrazolium assay relative to control; format: functional
Rattus norvegicus [4] = assay: (§3) Antioxidant activity in Sprague-Dawley rat brain tissue model of transient middle cerebral artery occlusion stroke model assessed as malondialdehyde levels per mg of protein at 80 mg/kg administered via oral gavage for 7 days after ischemia onset measured 24 hrs after reperfusion (reference value: 1.46 nmol); format: functional; conditions: in the assay text read “before ischemia onset” for “after ischemia onset”
Outline: (§4)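 Male SD rats (280–320 g; n = 12 per group) were gavaged daily for 7 days, with 0.5% CMC-Na as vehicle. Two hours after the last dose they were anesthetized with chloral hydrate (300 mg/kg ip) and underwent 2 h MCAO followed by reperfusion. Brains were taken 24 h after reperfusion, rinsed in cold saline and stored at −70 °C. Protein was quantified, then GSH, SOD, GSH-Px and MDA were measured by kits. Mean ± SD, n = 6, ANOVA/Tukey.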

[5] = Induction of nitric oxide release in potassium phosphate buffer at pH 7.4 at 0.1 mM after 105 mins by Griess assay; format: physicochemical; conditions: pH 7.4, 1.75 h, 100 µM; outline: as §2
Rattus norvegicus [6] = assay: as §3, with “glutathione” for “malondialdehyde”, “380” for “80”, “reperfusion by DTNB assay” for “reperfusion”, “23.47” for “1.46”; format: functional; conditions: in the assay text read “before ischemia onset” for “after ischemia onset”; outline: as §4
Rattus norvegicus [7] = assay: Antioxidant activity in Sprague-Dawley rat brain tissue model of transient middle cerebral artery occlusion stroke model assessed as increase in superoxide dismutase levels per mg of protein at 80 mg/kg […] measured 24 hrs after reperfusion by nitroblue tetrazolium assay relative to control; format: functional
[8] = Induction of nitric oxide release in potassium phosphate buffer at pH 7.4 at 0.1 mM after 120 mins by Griess assay; format: physicochemical; conditions: pH 7.4, 2 h, 100 µM; outline: as §2
Liver [9] = assay: Induction of hydrogen sulfide release in rat liver homogenate at 100 uM after 15 mins by microplate reader method (reference value: 1.03 to 1.21%); format: functional, tissue-based; outline: as §1
Rattus norvegicus [10] = assay: Neuroprotective activity in Sprague-Dawley rat model of transient middle cerebral artery occlusion stroke model assessed as reduction in infarct size at 380 mg/kg administered via oral gavage for 7 days […] measured 24 hrs after middle cerebral artery occlusion by TTC assay; format: functional, organism-based
Outline: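 Male SD rats (280–320 g), n=12/group, dosed by gavage in 0.5% CMC-Na daily for seven days; 2 h after last dose, anesthetized (chloral hydrate 300 mg/kg ip) and subjected to 2 h intraluminal MCAO then reperfusion. At 24 h post-reperfusion, brains (n=6) cut coronally at 2 mm, stained 2% TTC 30 min 37 °C, formalin-fixed; infarct area expressed as percent of whole brain; mean SD, ANOVA/Tukey.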

[11] = Antiplatelet activity in rabbit platelet-rich plasma assessed as inhibition of ADP-induced platelet aggregation at 0.1 mM preincubated for 5 mins followed by addition of ADP measured within 5 mins by Borns turbidimetric method; format: functional; conditions: Oryctolagus cuniculus
Outline: (§5)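 Rabbit carotid blood was citrated (3.8%, 9:1). PRP was obtained at 500 g for 10 min and PPP at 3000 g for 10 min. PRP was preincubated in duplicate for 5 min at 37 °C with 0.1 mM compound, plus carboxy-PTIO or BSS where indicated. ADP was then added and maximal light transmission recorded within 5 min, within 3 h of blood collection. Inhibition % was calculated versus control. Mean ± SD of three independent experiments.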

Rattus norvegicus [12] = assay: Neuroprotective activity in Sprague-Dawley rat model of transient middle cerebral artery occlusion stroke model assessed as reduction in brain water content at 380 mg/kg administered via oral gavage for 7 days after ischemia onset measured 24 hrs after middle cerebral artery occlusion; format: functional, organism-based; conditions: in the assay text read “before ischemia onset” for “after ischemia onset”
Outline: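 Male SD rats were gavaged daily for 7 days, with 0.5% CMC-Na as vehicle, then underwent 2 h MCAO with reperfusion. At 24 h after reperfusion the ischemic hemisphere was weighed wet, dried at 100 °C for 24 h and reweighed. Water content was calculated as (wet − dry)/wet × 100%. Mean ± SD, n = 6, ANOVA/Tukey.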

[13] = Antiplatelet activity in rabbit platelet-rich plasma assessed as inhibition of ADP-induced platelet aggregation at 0.1 mM preincubated for 5 mins followed by addition of ADP measured within 5 mins by Borns turbidimetric method in presence of H2S scavenger BSS; format: functional; conditions: Oryctolagus cuniculus; outline: as §5
[14] = Induction of nitric oxide release in potassium phosphate buffer at pH 7.4 at 0.1 mM after 75 mins by Griess assay; format: physicochemical; conditions: pH 7.4, 1.25 h, 100 µM; outline: as §2
Rattus norvegicus [15] = assay: as §3, with “380” for “80”; format: functional; conditions: in the assay text read “before ischemia onset” for “after ischemia onset”; outline: as §4
[16] = Induction of nitric oxide release in potassium phosphate buffer at pH 7.4 at 0.1 mM after 90 mins by Griess assay; format: physicochemical; conditions: pH 7.4, 1.5 h, 100 µM; outline: as §2
[17] = Antiplatelet activity in rabbit platelet-rich plasma assessed as inhibition of ADP-induced platelet aggregation preincubated for 5 mins followed by addition of ADP measured within 5 mins by Borns turbidimetric method; format: functional; conditions: Oryctolagus cuniculus
Outline: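 Platelet-rich plasma from citrated rabbit carotid blood was preincubated in duplicate at 37 °C for 5 min with compound at 0.1, 0.2, 0.4, 0.8 or 1.6 mM. ADP-induced aggregation was then recorded turbidimetrically, as maximal light transmission within 5 min. Inhibition was calculated versus vehicle control, and IC50 values were derived. Mean ± SD, n = 6, ANOVA/Tukey.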

[18] = Induction of nitric oxide release in potassium phosphate buffer at pH 7.4 at 0.1 mM after 30 mins by Griess assay; format: physicochemical; conditions: pH 7.4, 0.5 h, 100 µM; outline: as §2
Rattus norvegicus [19] = assay: Neuroprotective activity in Sprague-Dawley rat model of transient middle cerebral artery occlusion stroke model assessed as reduction in neurological deficit at 380 mg/kg […] measured 24 hrs after middle cerebral artery occlusion by Longa's method; format: functional, organism-based
[20] = Induction of nitric oxide release in potassium phosphate buffer at pH 7.4 at 0.1 mM after 45 mins by Griess assay; format: physicochemical; conditions: pH 7.4, 0.75 h, 100 µM; outline: as §2
Liver [21] = assay: Induction of hydrogen sulfide release in rat liver homogenate at 100 uM after 90 mins by microplate reader method (reference value: 1.03 to 1.21%); format: functional, tissue-based; outline: as §1

`CCCCC(OC(=O)CN1CCN(CCCCCOc2ccc(-c3cc(=S)ss3)cc2)CC1)c1ccccc1C(=O)Oc1ccc(/C=C/C(=O)OCCO[N+](=O)[O-])cc1OC` (racemic) gave an Activity (Liver [1]) of 3.04%, an Activity [2] of 8.03 µM and an Activity (Rattus norvegicus [3]) of 32.02%. It also gave an Activity (Rattus norvegicus [4]) of 1.07 nmol, an Activity [5] of 9.63 µM and an Activity (Rattus norvegicus [6]) of 28.05 nmol. It also gave an Activity (Rattus norvegicus [7]) of 23.07%, an Activity [8] of 10.09 µM and an Activity (Liver [9]) of 2.83%. For the same compound, the Activity (Rattus norvegicus [10]) was “Active”, the inhibition at 100 µM [11] was 41% and the Activity (Rattus norvegicus [12]) was “Active”. For the same compound, the inhibition at 100 µM [13] was 20.9%, the Activity [14] was 8.48 µM and the Activity (Rattus norvegicus [15]) was 0.86 nmol. For the same compound, the Activity [16] was 9.14 µM, the IC50 [17] was 140 µM and the Activity [18] was 5.48 µM. The Activity (Rattus norvegicus [19]) was “Active”, the Activity [20] was 6.89 µM and the Activity (Liver [21]) was 4.4%.
